Data as given in ChEMBL document CHEMBL5038600, “Discovery of M-1121 as an Orally Active Covalent Inhibitor of Menin-MLL Interaction Capable of Achieving Complete and Long-Lasting Tumor Regression” (J Med Chem, 2021).
Active and inactive are the calls of the source. The rule behind the calls is not given here.

How the values were obtained:
KOPN-8 = test: Anti-proliferative activity against human KOPN-8 cells harboring MLL/ENL fusion protein assessed as cell growth inhibition measured after 4 days by Cell Titre Glo Luminescent Cell viability assay; assay type: functional, cell-based; settings: KOPN-8, 96 h
Summary of the method: (§1)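 Leukemia lines plated in triplicate in RPMI 1640 at 37 °C, 5% CO2. 9-point dose response from 10 μM top concentration with 1:3 serial dilutions, 0.1% DMSO final; DMSO vehicle control column. Cellular ATP read by CellTiter-Glo at day 0 and after 4 days. Averages from three independent experiments.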

MEG-01 = test: Anti-proliferative activity against human MEG-01 cells harboring MLL wild-type protein assessed as cell growth inhibition measured after 4 days by Cell Titre Glo Luminescent Cell viability assay; assay type: functional, cell-based; settings: MEG-01, 96 h; summary of the method: as §1
HL-60 = test: Anti-proliferative activity against human HL-60 cells harboring MLL wild-type protein assessed as cell growth inhibition measured after 4 days by Cell Titre Glo Luminescent Cell viability assay; assay type: functional, cell-based; settings: HL-60, 96 h; summary of the method: as §1
[1] = Oral bioavailability in C57BL/6 mouse at 5 mg/kg; assay type: ADME, organism-based; settings: in vivo
Summary of the method: (§2)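 Female C57BL/6 mice, single oral dose of 5 mg/kg in 0.5% methyl cellulose + 0.2% Tween 80 (w/w). Bioavailability is calculated against the 1 mg/kg IV arm.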

[2] = Anti-proliferative activity against human OCI-AML-4 cells harboring MLL-ENL fusion protein assessed as cell growth inhibition measured after 4 days by Cell Titre Glo Luminescent Cell viability assay; assay type: functional, cell-based; settings: OCI-AML-4, 96 h; summary of the method: as §1
[3] = Toxicity in NCG mouse xenografted with luciferase-tagged MV4-11 cells assessed as change in body weight at 150 mg/kg, po administered daily for 4 days measured after 48 hrs; assay type: organism-based; settings: in vivo, 96 h, time 4 day
Summary of the method: (§3)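 Female NCG mice, 5–6 weeks old, given 5×10^6 luciferase-tagged MV4;11 cells IV via tail vein. Randomized at log-phase disease (day 27). Dosed 150 mg/kg oral gavage daily for 4 days in MC/Tween 80 vehicle. Read-outs 48 h after the last dose, five mice per group, mean ± SEM: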

[4] = Protein binding in mouse plasma at 1 uM incubated for 5 hrs by liquid chromatography-tandem mass spectrometry; assay type: ADME, cell-free
Summary of the method: (§4)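 Equilibrium dialysis: plasma spiked at 1 μM against dialysis buffer, shaken 5 h at 37 °C, with warfarin and quinidine (1 μM) as controls. Samples matrix-matched, quenched with acetonitrile containing imipramine internal standard, and analysed by LC-MS/MS. Percent bound computed from peak area ratios.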

MV4-11 [5] = test: Anti-tumor activity against luciferase-tagged human MV4-11 cells xenografted in NCG mouse assessed as reduction in number of CD45+/CD33+ cells at 150 mg/kg, po administered daily for 4 days measured after 48 hrs by flow cytometry; assay type: functional, organism-based; settings: time 4.0 day; summary of the method: as §3
Menin (Homo sapiens) [6] = target: T1, Menin (Homo sapiens) (UniProt O00255); test: Binding affinity to recombinant human menin protein assessed as covalent complex formation incubated for 30 mins by LC/MS analysis; parameters: concentration or dose not given beside the values
T1 sequence (whole entry): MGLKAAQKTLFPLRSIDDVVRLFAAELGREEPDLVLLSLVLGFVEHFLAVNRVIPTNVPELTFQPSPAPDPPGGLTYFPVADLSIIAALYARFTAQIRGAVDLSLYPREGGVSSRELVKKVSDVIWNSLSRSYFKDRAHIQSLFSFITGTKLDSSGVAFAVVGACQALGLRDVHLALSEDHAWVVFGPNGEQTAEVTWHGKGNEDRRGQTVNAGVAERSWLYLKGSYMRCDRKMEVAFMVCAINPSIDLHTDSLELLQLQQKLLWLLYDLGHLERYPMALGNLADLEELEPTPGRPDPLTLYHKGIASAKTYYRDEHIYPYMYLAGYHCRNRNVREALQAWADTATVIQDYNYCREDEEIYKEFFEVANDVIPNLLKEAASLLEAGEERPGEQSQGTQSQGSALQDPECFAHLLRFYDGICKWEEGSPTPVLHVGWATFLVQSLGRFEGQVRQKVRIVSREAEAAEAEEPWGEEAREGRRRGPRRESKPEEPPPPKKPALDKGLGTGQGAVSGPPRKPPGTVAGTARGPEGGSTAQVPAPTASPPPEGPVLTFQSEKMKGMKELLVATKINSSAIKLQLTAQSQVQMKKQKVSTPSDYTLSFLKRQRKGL

[7] = GSH reactivity in pH 7.4 assessed as conjugation half life at pH 7.4; assay type: physicochemical
[8] = Clearance in C57BL/6 mouse at 1 mg/kg, iv; assay type: ADME, organism-based; settings: in vivo
Summary of the method: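 Female C57BL/6 mice, single IV dose of 1 mg/kg given as a solution in 10% NMP, 10% Solutol HS15 and 80% saline. Parameters come from the plasma concentration–time profile.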

[9] = Toxicity in SCID mouse xenografted with human MV4-11 cells assessed as signs of toxicity at 100 mg/kg, po administered daily for 26 days; assay type: organism-based; settings: in vivo, 624 h, time 26 day
Summary of the method: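 Female C.B-17 SCID mice bearing subcutaneous MV4;11 flank tumors (5×10^6 cells with Matrigel 1:1), treated once tumors averaged about 100 mm3. Dosed 100 mg/kg daily by oral gavage for 26 days in 0.5% MC + 0.2% Tween 80 vehicle. Body weight measured daily.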

MV4-11 [10] = test: Suppression of MEIS1 gene expression in human MV4-11 cells at 30 nM measured after 24 hrs by qRT-PCR analysis; assay type: functional, cell-based
MV4-11 [11] = test: Anti-proliferative activity against human MV4-11 cells harboring MLL/AF4 fusion protein assessed as cell growth inhibition measured after 4 days by Cell Titre Glo Luminescent Cell viability assay; assay type: functional, cell-based; settings: MV4-11, 96 h
MV4-11 [12] = test: Anti-tumor activity against human MV4-11 cells xenografted in SCID mouse assessed as tumor regrowth at 300 mg/kg, po qd administered daily for 15 days; assay type: functional, organism-based; settings: time 15.0 day
Summary of the method: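 Female C.B-17 SCID mice, 5–6 weeks old, implanted subcutaneously in the right flank with 5×10^6 MV4;11 cells in 1:1 Matrigel. Randomized at about 200 mm3. Dosed 300 mg/kg by oral gavage once daily for 15 days in 0.5% MC (400 cP) + 0.2% Tween 80 at 10 mL/kg. Body weight measured daily; caliper volume (0.5×W×W×L) three times weekly.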

Menin (Homo sapiens) [13] = target: T1, Menin (Homo sapiens); test: Binding affinity to recombinant human menin protein assessed as covalent complex formation incubated for 1 hrs by LC/MS analysis; parameters: concentration or dose not given beside the values
Summary of the method: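 Menin (25 mg/mL in 25 mM Tris pH 8.0, 150 mM NaCl, 5 mM DTT) incubated with compound at a 1:1.2 protein:compound molar ratio for 1 h or overnight at 4 °C. Diluted to 1 mg/mL, then reverse-phase C4 LC with a 5–100% MeCN/0.2% formic acid gradient and Q-TOF mass spectrometry to detect the covalent adduct.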

Menin (Homo sapiens) [14] = target: T1, Menin (Homo sapiens); test: Binding affinity to recombinant human menin protein assessed as covalent complex formation measured after overnight incubation by LC/MS analysis; parameters: concentration or dose not given beside the values
[15] = AUC (0 to infinity) in C57BL/6 mouse at 5 mg/kg, po; assay type: ADME, organism-based; parameters: route oral, time infinity, dose 5 mg/kg; settings: in vivo; summary of the method: as §2
[16] = Cmax in C57BL/6 mouse at 5 mg/kg, po; assay type: ADME, organism-based; parameters: route oral, dose 5 mg/kg; settings: in vivo; summary of the method: as §2
RS4-11 = test: Anti-proliferative activity against human RS4-11 cells harboring MLL/AF4 fusion protein assessed as cell growth inhibition measured after 4 days by Cell Titre Glo Luminescent Cell viability assay; assay type: functional, cell-based; settings: RS4-11, 96 h; summary of the method: as §1
[17] = Protein binding in rat plasma at 1 uM incubated for 5 hrs by liquid chromatography-tandem mass spectrometry; assay type: ADME, cell-free; summary of the method: as §4

IC50 (HL-60): > 10000 nM | F [1]: 49.4% | PPB [4]: 99.3% | Activity (Menin (Homo sapiens) [6]): 59% | t1/2 [7]: 1.48 h | clearance [8]: 0.945 mL/min/kg | IC50 (MV4-11 [11]): 10.3 nM | Activity (Menin (Homo sapiens) [13]): 66% | Activity (Menin (Homo sapiens) [14]): 100% | AUC(0-inf) [15]: 43600 ng·h/mL | Cmax [16]: 4150 ng/mL | IC50 (RS4-11): 1000 nM | PPB [17]: 87.5%
SMILES: C=CC(=O)N1C[C@@H]2C[C@H]1CN2S(=O)(=O)c1ccc(N2CC(CN3CCC([C@@](CN4CCC4)(c4cccc(F)c4)[C@H]4CCC[C@@H]4NC(=O)OC)CC3)(OC)C2)cc1
IC50 (KOPN-8): 110 nM | IC50 (MEG-01): > 10000 nM | IC50 [2]: 3 nM | Activity [3]: Non-Toxic | Activity (MV4-11 [5]): Active | Activity [9]: Non-Toxic | inhibition (MV4-11 [10]): Active | Activity (MV4-11 [12]): Active
